STAT3 inh-1: STAT3 signaling inhibition; AID 862; 0.89% of 190,000 active; U3A cells, IL-6 STAT3-luciferase reporter, luminescence; host cell line lacks STAT1; inhibition, % at 5.5 µM;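 active = inhibition above the mean inhibition across all screened compounds plus 3 SD, cut at about 44% in these data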;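 also: 0% = DMSO only wells and 100% = 100 µM nifuroxazide control wells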
STAT3 act: STAT3 signaling activation | U3A cells, IL-6 STAT3-luciferase reporter, luminescence; 100% = signal with IL-6 EC80 alone | activation (% of control), % at 5.6 µM | 0.91% of 190,000 active | AID 871;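 active = activation above the screen-wide mean of compound activation plus 3 SD, cut at about 130% in these data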;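 also: 0% = background luminescence of wells with medium and substrate only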
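Test system: STAT3-luciferase reporter U3A cells; Detection: reporter luminescence signal; Times: 1 h compound pre-exposure, 6 h IL-6 stimulation, 37 °C; Benchmarks: IL-6-only high control; Also added: IL-6 stimulus at 33 ng/mL final.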
NF-kB expr up: raises NF-kB expression in human neuronal cells | NF-kB reporter expression; active compounds read high | fold change at 12.5 µM | 1.6% of 190,000 active; in the data active = fold change above about 3.3
STAT1 activator: activators of IFN-gamma induced STAT1 signaling | NIH 3T3 STAT1-luciferase reporter, luminescence; 100% = IFN-gamma alone, no compound | activation (% of control), % at 5.5 µM | 2.6% of 200,000 active | AID 932;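 active = activation above the screen-wide mean activation plus 3 SD, cut at about 130% in these data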;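 also: raw ratio to IFN-gamma control signal so 100% means no change and 0% no light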
APP 5'UTR act: activates APP 5'UTR luciferase reporter | 1% of 190,000 active | SH-SY5Y APP 5'UTR luciferase reporter, luminescence; zero percent = DMSO vehicle wells | activation, % at 2 µM;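 active = activation above a set limit, based on mean plus 3 SD of controls, cut at about 140% in these data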
STAT1 inh: inhibitors of IFN-gamma induced STAT1 signaling | 0.35% of 200,000 active | inhibition, % at 5.5 µM | NIH 3T3 STAT1-luciferase reporter, luminescence;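 active = inhibition above a set limit, the mean inhibition across all tested compounds plus 3 SD, cut at about 34% in these data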;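 also: 0% = IFN-gamma with DMSO and 100% = IFN-gamma with 300 µM nifuroxazide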
STAT3 inh-2: STAT3 inhibition, confirmation assay | shares compounds with STAT3 inh-1 | U3A cells, IL-6 STAT3 luciferase reporter, luminescence; cell line lacks STAT1 | inhibition, % at 5.7 µM | 45% of 1,200 active | AID 1265;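 active = inhibition above the hit cutoff computed for the primary STAT3 screen, cut at about 44% in these data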;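 also: 0% = IL-6 plus DMSO and 100% = IL-6 plus nifuroxazide control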
NFkB inh 2: inhibits NF-kappaB, counter-screen to STAT3 inhibitors; shares compounds with STAT3 inh-1; HEK293T NF-kB luciferase reporter, TNF-alpha induced; inhibition, % at 5.7 µM; 36% of 1,200 active;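 active = inhibition above the mean of solvent-only control wells plus 3 SD, cutoff set per campaign, cut at about 13% in these data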;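 also: 0% = TNF-alpha with DMSO and 100% = TNF-alpha with MG high control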
STAT1 inh STAT3c: STAT1 inhibition in STAT3 inhibitor counter-screen | NIH 3T3 STAT1-luciferase reporter, IFN-gamma induced, luminescence | 27% of 1,200 active | inhibition, % at 5.7 µM | shares compounds with STAT3 inh-1;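 active = inhibition above the mean plus 3 SD of solvent-only control wells, limit set per screening run, cut at about 16% in these data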;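 also: 0% = DMSO with IFN-gamma and 100% = nifuroxazide control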
Active calls of the source: *; x = not tested or not shown. A selection: hits, their analogues and other compounds. The true share with any hit is near 4.9%.

SMILES | STAT3 inh-1 | STAT3 act | NF-kB expr up | STAT1 activator | APP 5'UTR act | STAT1 inh | STAT3 inh-2 | NFkB inh 2 | STAT1 inh STAT3c
CCCOc1ccc(/C=N/NC(=S)Nc2ccccc2[N+](=O)[O-])c(O)c1 | 92.0* | 24.0 | 0.64 | 97.5 | -46.5 | 2.8 | 48.5* | -10.6 | -8.2
COc1ccc(C(C(=O)NC2CCCC2)N(Cc2ccc(C)cc2)C(=O)c2ccn[nH]2)cc1OC (stereo not drawn) | 16.3 | 92.5 | 1.02 | 97.4 | 6.0 | 3.0 | x | x | x
COc1cccc(Nc2c3c(nc4c(-c5ccccc5)c(C)nn24)CCC3)c1 | 14.9 | 89.6 | 0.74 | 94.3 | 3.8 | 6.3 | x | x | x
O=C(Nc1nc(-c2ccc(S(=O)(=O)N3CCOCC3)cc2)cs1)c1ccccc1 | 49.8* | 59.2 | 0.44 | 76.8 | 5.2 | 25.4 | 44.1* | 18.0* | 23.9*
Cn1cccc1C(=O)NC(=O)COC(=O)c1cc(S(=O)(=O)N2CCCCC2)ccc1Cl | -7.8 | 108.0 | 1.05 | 95.9 | 14.6 | 2.9 | x | x | x
Cc1ccnc(NC(=O)Nc2cccc(F)c2)c1 | 46.4* | 62.1 | 8.59* | 138.1* | 197.9* | -41.1 | -7.1 | -28.1 | -130.4
Cc1ccc(-c2csc(NC(=O)C3CCN(S(=O)(=O)c4cccs4)CC3)n2)cc1 | 79.4* | 35.6 | 1.17 | 90.0 | -19.1 | 12.8 | 83.7* | 32.9* | 17.2*
O=C(CCCc1ccccc1)Nc1cccnc1Cl | 11.1 | 99.3 | 1.19 | 107.6 | 19.0 | -10.2 | x | x | x
CCCCCOc1ccc(Br)cc1CSC(=N)N | 49.0* | 60.6 | 1.11 | 70.4 | -62.8 | 33.1 | 63.5* | 23.2* | 21.1*
O=C(/C=C/Nc1ccc(F)cc1Br)c1ccccc1 | 86.3* | 27.3 | 1.61 | 84.0 | 148.8* | 18.0 | 76.1* | 62.4* | 33.0*
Cc1cccc(C2c3[nH]c4ccccc4c3CCN2C(=O)c2cc3c([nH]c2=O)CCCC3)n1 (stereo not drawn) | -24.6 | 127.3 | 0.65 | 87.3 | -5.3 | 13.4 | x | x | x
COc1ccc(-[n+]2c(C)cc(/C=C3\Sc4ccccc4N3C)cc2C)cc1 | 84.7* | 28.1 | 5.4* | 74.3 | -82.9 | 27.8 | 85.0* | 55.7* | 1.6
COc1ccc(NC2=CC(=O)CC(c3ccccc3)C2)cc1 (stereo not drawn) | 2.1 | 101.2 | 1.46 | 99.1 | 12.6 | -1.2 | x | x | x
COc1ccc(Cl)cc1NC(=O)COC(=O)/C=C/c1c(C)nn(C2CCS(=O)(=O)C2)c1Cl (stereo not drawn) | 45.5* | 66.0 | 0.51 | 90.1 | 6.7 | 11.0 | 32.1 | 0.6 | -4.9
COc1cccc(CNC(=O)C(C(=O)NCc2cccc(OC)c2)c2ncc(C(F)(F)F)cc2Cl)c1 | -9.6 | 109.5 | 1.03 | 100.9 | 1.4 | -2.5 | x | x | x
Clc1ccc(C2=NN=C3COc4ccccc4N3C2)cc1 | -3.0 | 102.6 | 1.44 | 99.8 | 18.8 | 0.3 | x | x | x
Cc1sc2ncnc(NCC(C)(C)N3CCOCC3)c2c1C | 47.2* | 61.2 | 0.71 | 79.5 | -8.8 | 24.3 | 56.0* | 15.5* | 18.5*
Cc1ccc(-n2c(-c3ccccc3)c[n+]3c2CCC3)cc1 | 61.8* | 51.4 | 0.69 | 75.6 | 1.0 | 26.2 | 50.3* | 2.3 | 23.2*
CCC(C)C(NC(=O)/C(=C\c1ccccc1)NC(=O)c1ccc(OC)cc1)C(=O)O (stereo not drawn) | 1.5 | 100.4 | 1.48 | 98.7 | 14.1 | 1.2 | x | x | x
CC1Cc2cc(-c3csc(NC(=O)Cc4ccccc4)n3)ccc2N1S(C)(=O)=O (stereo not drawn) | 66.0* | 46.8 | 0.5 | 97.0 | 0.7 | 3.3 | 53.1* | 13.0* | 9.6
COc1ccc(CNC(=O)COC(=O)/C=C/c2cccc(Br)c2)cc1OC | 10.2 | 96.9 | 1.04 | 106.1 | 2.7 | -8.1 | x | x | x
O=C(Cn1cnc2ccccc21)Nc1ccc(SC(F)F)cc1 | 73.1* | 39.9 | 1.05 | 78.7 | -15.0 | 21.6 | 65.4* | 21.4* | 15.9
O=C(NCCc1ccccc1)c1ccc([N+](=O)[O-])cc1 | 44.5* | 67.4 | 4.29* | 102.9 | 151.5* | -3.1 | 10.0 | -21.6 | -67.3
Cc1cc(C(=O)OCC(=O)Nc2cccc(S(=O)(=O)N(C)C)c2)c2ccccc2n1 | 47.4* | 64.1 | 1.21 | 79.1 | -8.2 | 21.2 | 25.1 | 1.1 | 8.8
COCC(=O)Nc1ccc(OC)c(Cl)c1 | 6.2 | 99.5 | 1.02 | 93.2 | -1.1 | 5.4 | x | x | x
SMILES | STAT3 inh-1 | STAT3 act | NF-kB expr up | STAT1 activator | APP 5'UTR act | STAT1 inh | STAT3 inh-2 | NFkB inh 2 | STAT1 inh STAT3c
COc1ccc(C(=O)Nc2ccc3c(c2)OCCO3)cc1 | 65.9* | 48.3 | 6.04* | 91.6 | 155.6* | 9.1 | 11.6 | -19.4 | -89.9
Cc1nn(Cc2ccc(Cl)cc2Cl)c(C)c1NC(=O)C1C2CCC(O2)C1C(=O)O (stereo not drawn) | 47.2* | 62.9 | 0.95 | 91.1 | -6.4 | 17.3 | 26.8 | 4.2 | 9.7
CC(=O)N1CCC(N(CCN2CCOCC2)C(=S)Nc2c(C)cccc2C)CC1 | -0.4 | 98.2 | 1.19 | 98.1 | 0.7 | 2.1 | x | x | x
Cc1cccc(CN2CCCC(C(=O)N3CCc4ccccc4C3)C2)c1 (stereo not drawn) | 5.8 | 95.4 | 1.15 | 94.0 | -13.2 | 6.5 | x | x | x
O=C(N/N=C\c1ccccn1)c1ccccc1O | 20.8 | 84.0 | 1.13 | 106.8 | -16.0 | -8.5 | x | x | x
COC(=O)c1ccc(NC(=S)Nc2ccc(O)cc2)cc1 | 7.5 | 100.3 | 1.38 | 101.5 | 11.0 | -3.0 | x | x | x
O=C(CSC1=NCCS1)Nc1ccc(F)cc1 | 12.7 | 94.9 | 1.28 | 96.4 | -17.3 | 1.8 | x | x | x
CCc1nnc2sc(-c3ccc(NC(=O)c4ccc5c(c4)OCCO5)cc3)nn12 | 55.1* | 56.2 | 0.98 | 84.4 | 12.9 | 16.9 | 51.4* | 13.4* | 31.7*
COc1ccc(CCNC(=O)c2cc(-c3ccccc3OC)on2)cc1OC | 26.7 | 85.0 | 1.12 | 102.9 | -6.2 | -3.2 | x | x | x
COc1ccc(CCN2C(=O)C3C4C=CC(C3C2=O)C2C(=O)N(CCc3ccc(OC)c(OC)c3)C(=O)C42)cc1OC (stereo not drawn) | 67.6* | 44.0 | 0.86 | 89.3 | -29.3 | 13.7 | 65.7* | 29.1* | 12.5
Nc1ccc2oc(-c3cc(Br)ccc3Cl)nc2c1 | 17.2 | 91.6 | 0.5 | 96.8 | -46.5 | 3.5 | x | x | x
CCOC(=O)c1cnc(Nc2nc3ccccc3o2)nc1CSc1ncccn1 | 7.0 | 97.6 | x | 102.2 | -6.1 | -2.4 | x | x | x
C=CCn1c(SCc2csc(-c3ccc(Cl)cc3)n2)nnc1-c1ccccc1OC | -8.8 | 107.2 | 1.11 | 109.4 | 5.6 | -10.4 | x | x | x
C/C(=N/NC(=O)c1cc(C2CC2)[nH]n1)c1cccs1 | 76.3* | 36.0 | 3.07 | 76.4 | 119.7 | 25.5 | 51.8* | 19.1* | -7.8
O=C(O)CCCn1cc(NC(=O)c2ccc(Br)o2)cn1 | 15.6 | 90.9 | 1.14 | 95.9 | 10.1 | 2.3 | x | x | x
CCOc1ccc(-c2nc(-c3ccccc3C)no2)cc1 | 46.2* | 64.9 | x | 122.3 | 77.7 | -24.4 | 14.2 | -19.8 | -118.6

High-throughput results as filed in PubChem BioAssay.
